Source: PubChem BioAssay
Lipid droplet: inhibitors of hepatocyte lipid droplet formation, primary screen, imaging, high-throughput imaging, BODIPY stain | AML12 mouse hepatocytes, oleate lipid droplets | inhibition, % at 6.5 µM | hit rate 0.4% among 240,000;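 active = lipid droplet intensity inhibited by at least 50%, with more than 500 cells counted; inconclusive = wells with under 300 cells, treated as cytotoxic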
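Test system: AML12 hepatocytes (mouse); reagent: oleate loading, 100 µM; dosing: one dose, 6.5 µM compound; incubation: overnight exposure; signal: fluorescence imaging, 20x objective, two fields per well; read-out basis: % inhibition of corrected integrated BODIPY droplet signal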
Beta2AR agonist: beta2AR agonists driving receptor internalization, primary screen, cell-based, FAP fluorogen, flow cytometry; hit rate 0.43% among 340,000; Am2.2-beta2AR cells; Beta-2 adrenergic receptor (Homo sapiens), P07550; response, % (test concentration not listed);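 active = response above a set limit, near 3 SD of response in nonfluorescent compounds, cut at about 42% in these data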
Target sequence (P07550 whole entry, looked up): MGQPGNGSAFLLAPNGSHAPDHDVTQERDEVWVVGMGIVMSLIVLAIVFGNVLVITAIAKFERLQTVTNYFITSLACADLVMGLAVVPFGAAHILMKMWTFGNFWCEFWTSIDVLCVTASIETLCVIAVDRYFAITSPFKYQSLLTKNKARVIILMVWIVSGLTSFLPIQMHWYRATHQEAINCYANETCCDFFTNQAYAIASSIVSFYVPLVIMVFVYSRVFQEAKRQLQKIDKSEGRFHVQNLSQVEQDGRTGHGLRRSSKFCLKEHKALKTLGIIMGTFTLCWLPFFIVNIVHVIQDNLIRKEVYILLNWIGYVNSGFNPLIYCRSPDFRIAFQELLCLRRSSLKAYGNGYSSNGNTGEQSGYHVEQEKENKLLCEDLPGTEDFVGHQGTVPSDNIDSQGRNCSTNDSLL
GRK2 aptamer HTS: compounds blocking aptamer binding on GRK2 – biochemical, human GRK2, bead flow cytometry, HTS, primary screen | Beta-adrenergic receptor kinase 1 (Homo sapiens), P25098 | FAM-aptamer displacement from GRK2 | inhibition of aptamer binding, % at 10 µM | hit rate 0.59% among 330,000;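 active = inhibition of aptamer binding above 40%, roughly 3 SD of noise, on plates passing a quality check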;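 also: median bead fluorescence of bound FAM aptamer so fluorescent compounds give negative values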
Arrestin-AP2 inh: inhibitors of beta-arrestin/AP2 binding, primary screen, biochemical, GPCR trafficking, flow cytometry; AID 504490, 2011; beta-arrestin 1 C-terminal peptide binding to AP2 beta2-adaptin appendage (human); hit rate 0.31% among 340,000; inhibition, % at 10 µM; FITC-arrestin peptide / GST-AP2 beads; AP2 beta2 appendage carries R879A mutation;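 active = inhibition above a set limit, near 3 SD of compounds lacking own fluorescence, cut at about 54% in these data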
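System: GST-AP2 R879A glutathione beads; medium: PBS, Tween 20 0.05%, BSA 0.1%; reagent: fluorescein-tagged arrestin peptide at 50 nM final; schedule: pre-incubation 12 min, peptide binding 1 h, room temperature; detection: flow cytometry, FL1 (488/535 nm); read-out: inhibition as reduced fluorescein signal on beads, percent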
H9c2 TAG inh: inhibitors of triacylglycerol accumulation, primary screen, cell-based, uHTS, fluorescence, H9c2. H9c2 cells, Nile Red lipid (TAG) fluorescence; cells loaded with 200 µM oleic acid. hit rate 0.66% among 230,000. inhibition, % at 12.5 µM. AID 651582, 2012;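 active = pattern-corrected inhibition of lipid staining of at least 50% with the nuclear-stain viability signal not falling by more than 50%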
NTR1 agonist: agonists of human NTR1, primary screen, imaging, U2OS cells, beta-arrestin-GFP, high content. Neurotensin receptor type 1 (Homo sapiens), P30989. NTR1-U2OS beta-arrestin-GFP spot imaging, agonist mode. activation, % at 20 µM. hit rate 0.17% among 330,000. AID 493036, 2011;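 active = activation at or above 40% of the spot to cytoplasm intensity ratio, with at least 20 cells analyzed; inconclusive = wells under 20 cells, flagged as cytotoxic or low count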
TAG conf: triacylglycerol accumulation inhibitors, retest, confirmation, cell-based, single concentration, Nile Red fluorescence, H9c2. shares compounds with H9c2 TAG inh. H9c2 lipid accumulation; cells loaded with 200 µM oleic acid. inhibition, % at 12.5 µM. hit rate 71% among 990. AID 651629, 2012;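 active = mean inhibition across replicates of 40% or more; inactive = mean inhibition below 40%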
Hits are given with their value; – = inactive; ? = inconclusive; · = no result given. Rows were chosen to be rich in hits. Some 2% of all compounds tested hit in one or more screens of this group.

SMILES	Lipid droplet	Beta2AR agonist	GRK2 aptamer HTS	Arrestin-AP2 inh	H9c2 TAG inh	NTR1 agonist	TAG conf
Nc1c(C(=O)NCc2ccccc2)sc2nc(N3CCOCC3)c3c(c12)CCCC3	·	–	–	–	54.5	–	41.6
CC(C)(C)c1csc(NC(=O)Cc2ccc(S(=O)(=O)N3CCOCC3)s2)n1	·	–	–	–	–	–	·
CCc1nc(C)c(C(=O)N2CCCC(C(=O)Nc3cccc(-c4cccc(C)c4)c3)C2)o1 (configuration not stated)	–	–	–	–	50.2	–	46.5
O=C(CSc1cccc2cccnc12)Nc1cc(C(=O)O)cc(C(=O)O)c1	–	–	–	–	51.9	–	–
CCCc1ccc2oc(C(=O)N(C)CCn3ccnc3C)c(C)c2c1	–	–	–	–	–	–	·
O=S(=O)(c1ccc(OCC(O)CNC23CC4CC(CC(C4)C2)C3)c(Cl)c1)N1CCOCC1 (configuration not stated)	–	–	–	–	59.1	–	–
COc1ccc(CC(N)c2csc(NC(=O)c3cccc(OC(F)(F)F)c3)n2)cc1 (configuration not stated)	·	·	·	·	51.5	·	–
CC(C)c1ccc(NC(=O)Nc2nc(C(N)COCc3ccccc3)cs2)cc1 (configuration not stated)	·	·	·	·	83.4	·	101.5
C=CC[C@@H](CC(=O)N(CCO)Cc1ccccc1)C(=O)N[C@H](COC(=O)[C@@H](CC=C)CC(=O)OC(C)(C)C)C(C)(C)C	·	–	–	–	72.6	–	80.8
Nc1c(C(=O)NC2CCCC2)c2nc3ccccc3nc2n1/N=C/c1cccnc1	·	–	–	–	68.5	–	72.5
Cn1c(CC(=O)Nc2ccc(F)cc2)c(Sc2ccccc2)c2ccccc21	–	–	–	–	–	–	·
COc1cc([C@@H]2c3cc4c(cc3[C@H](O)[C@H]3COC(=O)[C@H]23)OCO4)cc(OC)c1OC	?	–	–	–	50.1	–	48.5
Cn1nnc2c[n+](CC(=O)c3ccc(Cl)cc3)cc(Br)c21	–	–	–	–	58.9	–	68.7
CCc1ccc(CNc2ccc3c(c2)ncn3CC)cc1	–	–	–	–	·	–	·
Cc1ccc(C)c(NC(=O)CCN2C(=O)c3ccccc3C2=O)c1	–	–	–	–	·	–	·
CCOC(=O)CC1COCCN1Cc1cn[nH]c1-c1cc(OC)c(OC)c(OC)c1 (configuration not stated)	–	–	–	–	–	–	·
CC12CCC(C(=O)NCc3ccccc3)(OC1=O)C2(C)C (configuration not stated)	–	–	–	–	–	–	·
CCN1C(=O)[C@H]2[C@@H](c3ccc(C(F)(F)F)cc3)N[C@]3(CCCN(Cc4ccc(OC)cc4)C3=O)[C@H]2C1=O	·	·	·	·	–	·	·
Cc1ccc(CN(C)C(=O)CN2C(=O)NC3(CCCc4ccccc43)C2=O)c(C)c1 (configuration not stated)	·	–	–	–	50.7	–	40.4
CC1Sc2ccc(S(=O)(=O)CCC(=O)N(C)Cc3ccco3)cc2NC1=O (configuration not stated)	–	–	–	–	·	–	·
CCCCCc1ccc(-c2cn(Cc3ccc(C(=O)c4ccccc4)cc3)nn2)cc1	–	–	–	–	60.8	–	51.0
Cc1cccc(NC(=O)CSc2cccc3cccnc23)c1	–	–	–	–	59.2	–	–
CCOc1cc(CNc2ccc3c(c2)OCCO3)cc(Br)c1OCC	·	–	–	–	52.8	–	53.4
O=c1cc(SCc2ccc(Cl)cc2Cl)nc[nH]1	·	–	·	–	–	·	·
COc1ccc(Cl)cc1NC(=O)CN(C)C(=O)C1CCN(C(=O)Nc2ccccc2)CC1	·	–	–	–	–	–	·
SMILES	Lipid droplet	Beta2AR agonist	GRK2 aptamer HTS	Arrestin-AP2 inh	H9c2 TAG inh	NTR1 agonist	TAG conf
CNC(=O)c1ccc(-c2sc3nc(N4CCOCC4)c4c(c3c2N)CCCC4)o1	·	–	–	–	50.7	–	74.1
c1coc(CN(Cc2cccs2)Cc2nnnn2C2CCCCC2)c1	–	–	–	–	–	–	·
CCCc1cc(C(=O)N/N=C/c2ccc(CC)s2)c2ccccc2n1	·	–	–	–	56.1	–	60.9
COc1cccc(NC(=O)CSc2ccc3nnc(CCNC(=O)c4ccccc4)n3n2)c1	–	–	–	–	–	–	·
O=[N+]([O-])c1ccc(CNc2ccc(Cl)cc2)s1	–	–	–	–	·	–	·
O=C(NCCc1c[nH]c2ccccc12)C1CCC(Cn2c(=S)[nH]c3ccccc3c2=O)CC1 (configuration not stated)	–	–	–	–	65.5	–	60.6
COC(=O)c1c(NC(NC(=O)C(C)(C)C)C(Cl)(Cl)Cl)sc2c1CCC2 (configuration not stated)	·	–	–	–	58.9	–	65.1
CCn1c(=O)c(C(=O)CN2CCN(S(=O)(=O)c3cc(C)ccc3C)CC2)c(N)n(Cc2ccccc2)c1=O	–	–	–	–	–	–	·
CN1CCN(C(=O)c2ccc(Cc3cn(C)c4ccccc34)nc2)CC1	·	·	·	·	53.7	·	–
O=C(c1cnn2c1NC(c1ccc(Br)cc1)CC2C(F)(F)F)N1CCN(C23CC4CC(CC(C4)C2)C3)CC1 (configuration not stated)	–	–	–	–	53.5	–	55.4
COc1ccc(N2CCN(CC(=O)c3c(C)n(C)c4ccc(OC)cc34)CC2)cc1	–	–	–	–	54.8	–	–
Cc1ccc(-c2cc(C(F)F)n3ncc(C(=O)Nc4c(C)nn(Cc5c(Cl)cccc5Cl)c4C)c3n2)cc1	·	–	–	–	89.5	–	46.9
O=C(O)c1cccc(N2C(=O)C=CC2=O)c1	·	·	·	·	–	·	·
COc1cccc(-c2noc(-c3cccs3)n2)c1	–	–	–	–	–	–	·
C=CCC[C@H](Cc1ccc(F)cc1)C(=O)OC[C@@H](NC(=O)[C@@H](CC=C)CC(=O)N(CCO)Cc1ccccc1)C(C)(C)C	·	–	–	–	87.3	–	92.6
CC(C)(C)C1=CC(=Nc2ccccc2N)C=C(C(C)(C)C)C1=O	–	–	–	–	·	–	·
O=C(CCN1CCCO1)N1CCCC(Nc2cccc(F)c2)C1 (configuration not stated)	·	·	·	·	–	·	·
CC(=O)OCC(=O)Nc1ccc(N=Nc2ccccc2)cc1	–	–	–	–	·	–	·
O=C(COC(=O)/C=C/C(=O)N1CCN(c2ccccc2)CC1)NC(c1ccccc1)c1ccccc1	–	–	–	–	–	–	·
